# This is a sample that favours compounds with a hit; in the whole collection about 0.77% have one here.
# hIAP act = human IAP activation; purified human IAP, CDP-Star luminescence, 30 min; stronger effect = higher value; 1 = vehicle-only enzyme, 0 = enzyme-free background; activation factor at 10 µM; 330,000 compounds, 0.16% hits;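 active = activation factor of the enzyme at least 2-fold when tested at 20 µM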
# Target sequence (P09923 whole entry, looked up): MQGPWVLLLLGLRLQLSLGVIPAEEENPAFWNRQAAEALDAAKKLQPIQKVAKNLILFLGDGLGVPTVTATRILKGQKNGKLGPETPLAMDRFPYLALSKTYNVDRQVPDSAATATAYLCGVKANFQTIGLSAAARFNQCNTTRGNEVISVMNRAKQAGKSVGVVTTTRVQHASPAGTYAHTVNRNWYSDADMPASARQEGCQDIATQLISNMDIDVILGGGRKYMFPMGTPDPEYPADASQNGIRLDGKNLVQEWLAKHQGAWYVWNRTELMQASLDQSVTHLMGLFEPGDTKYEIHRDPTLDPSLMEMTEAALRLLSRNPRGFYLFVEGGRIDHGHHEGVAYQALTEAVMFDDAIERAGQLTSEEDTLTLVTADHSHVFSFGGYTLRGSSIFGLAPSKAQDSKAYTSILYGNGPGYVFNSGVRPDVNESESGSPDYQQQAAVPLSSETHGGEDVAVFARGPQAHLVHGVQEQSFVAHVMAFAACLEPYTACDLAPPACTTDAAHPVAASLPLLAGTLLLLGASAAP
# bIAP act = increases bovine intestinal alkaline phosphatase activity | purified bovine IAP, CDP-star luminescence, 30 min; stronger effect = higher value; fold of DMSO-control signal, blank-subtracted | activation factor at 20 µM | 200,000 compounds, 0.17% hits;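 active = activation factor of 2 or more at 20 µM, a signal rise over negative controls twice the positive control's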
# hIAP block = blocks human intestinal alkaline phosphatase; P09923; purified IAP, CDP-Star luminescence, 30 min; inhibition, % at 10 µM; 330,000 compounds, 0.12% hits; AID 2544;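 active = inhibition reaching a set limit with compound at 10 µM in the primary screen, cut at about 35% in these data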;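 also: plate controls were DMSO wells with enzyme for no effect and no-enzyme buffer wells for full effect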
# mIAP inh = mouse IAP inhibition; purified mouse IAP, CDP-Star luminescence, 30 min; inhibition, % at 10 µM; 330,000 compounds, 0.2% hits; AID 2806;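 active = inhibition of at least 40% at 10 µM in the primary screen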;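 also: plate controls were DMSO with enzyme for no effect and no enzyme wells for full effect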
# bIAP inhibitor = blocks bovine intestinal alkaline phosphatase activity. purified bovine IAP, CDP-star luminescence, 30 min. inhibition, % at 20 µM. 190,000 tested, under 10 active;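 active = over 50% inhibition of intestinal alkaline phosphatase at 20 µM in the single-dose screen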
#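 System: Purified bovine intestinal alkaline phosphatase (IAP) enzyme | Input: IAP diluted 1/65,000,000 in the well | Also added: CDP-star chemiluminescent phosphatase substrate, 30 µM final | Dosing: 20 µM single dose | Times: Enzyme reaction for 30 min at room temperature | Detection: Luminescence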
# mIAP act = mouse IAP activation; muIAP, CDP-Star luminescence, 30 min; stronger effect = higher value; 1 = vehicle-only enzyme signal, 0 = enzyme-free wells; activation factor at 10 µM; 330,000 compounds, 0.24% hits; AID 2805;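 active = activation factor of at least 2 at 20 µM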
#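 System: mouse IAP enzyme. Reagent: CDP-Star chemiluminescent phosphatase substrate. Benchmarks: DMSO wells, no-enzyme wells. Times: 30 min enzyme-substrate-compound incubation at room temperature. Detection: luminescence from enzymatic CDP-Star hydrolysis. Doses: test compounds delivered from DMSO solution.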
# hIAP act confirm = human IAP activation confirmation | AID 434926 | purified IAP, CDP-Star luminescence, 30 min; stronger effect = lower value | shares compounds with hIAP act | activation (%Activity, negative = activation), % at 8.3 µM | 880 compounds, 10% hits;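 active = at least twofold enzyme activation in any of six single-dose repeats, which the averaged readout prints as negative percent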
# The depositor's hits bear a star; x = no result given; + = active, no number.
SMILES,hIAP act,bIAP act,hIAP block,mIAP inh,bIAP inhibitor,mIAP act,hIAP act confirm
CCOC(=O)c1ccc(NC(=O)c2nc[nH]c2C(=O)N[C@@H](CC(C)C)C(=O)OC(C)(C)C)cc1,2.03*,x,-102.8,3.0,x,0.97,14.5
CSCCC(NS(=O)(=O)c1ccc(C)cc1)C(=O)NNC(=O)c1csc(N2CCOCC2)n1 (configuration not stated),2.03*,x,-102.7,31.7,x,0.683,48.3
O=C(CSc1nnc(Cc2ccccc2)n1-c1ccccc1)NNC(=O)Cc1ccccc1,2.14*,1.6,-114.3,-0.4,-61.3,1,-45.6
O=C(O)COn1c(-c2ccc(Cl)cc2)nc2ccc(Cl)cc21,2.16*,0.9,-116.1,3.8,6.8,0.962,26.6
COc1cccc(/C=N/NC(=O)c2cc(-c3cccn3C)n[nH]2)c1O,2.45*,1,-144.8,35.9,-2.0,0.641,-1.2
CN1CCN(C(=O)c2ccc3c(c2)OCCO3)CC1,0.63,0.9,37.0*,0.0,10.7,1,7.9
COc1ccccc1N(CC(=O)Nc1ccc(Cc2ccncc2)cc1)S(=O)(=O)c1ccccc1,1.23,x,-23.3,-22.2,x,1.22,x
O=C(Nc1cccc(F)c1)NC1CC2CCCC(C1)N2C1CC1 (configuration not stated),0.935,1,6.5,-38.3,-2.2,1.38,x
C[C@H]1CN([C@@H](C)CO)C(=O)c2cc(NC(=O)C3CCCCC3)ccc2O[C@H]1CN(C)Cc1ccc(-c2ccccc2)cc1,1.02,x,-2.0,-11.4,x,1.11,x
CCOc1ccc2oc(C(=O)NNC(=O)c3ccccc3O)c(C)c2c1,2.37*,x,-136.8,22.3,x,0.777,-36.6
C#CCOCCOCCOCCNc1nc(N2CCN(C(=O)CCCCCCCCCCNC(=O)[C@H](CO)n3cc(CCCSC)nn3)CC2)nc(N2CCN(C(=O)CCCCCCCCCCNC(=O)[C@H](CCCCN)n3cc(CCO)nn3)CC2)n1,0.957,x,4.3,-35.8,x,1.36,x
Cc1c(C(=O)N/N=C/c2cccs2)nnn1-c1nonc1N,0.929,x,7.1,-0.9,x,1.01,x
CCn1c(C)nc2cc(C(=O)NNC(=S)Nc3ccc(C)cc3)ccc21,2.01*,x,-100.9,-15.3,x,1.15,-47.8
Cc1ccc(C(=O)Nc2ncn[nH]2)cc1,2.12*,x,-111.9,3.2,x,0.968,-8.4
COc1ccc(C(=O)NCCCn2ccnc2)cc1,1.26,0.9,-26.3,2.7,5.7,0.973,x
CC(C)(C)c1ccc(C(=O)Nc2ncn[nH]2)cc1,1.57,1.2,-57.3,-7.1,-20.7,1.07,x
Cc1ccc(SC(C)C(=O)Nc2ncn[nH]2)cc1 (configuration not stated),2.39*,1.5,-139.1,-16.5,-52.0,1.17,11.5
COc1cc(CNCc2ccccn2)ccc1OCC(N)=O,1.02,1,-2.5,-9.9,-2.5,1.1,x
O=C(C1CC(=O)N(c2ccccc2)C1)N1CCN(c2ccccc2F)CC1 (configuration not stated),0.926,x,7.4,5.0,x,0.95,x
COC(=O)c1ccc(NC(=S)NC2CC2)cc1,0.914,1,8.6,-6.2,-2.3,1.06,x
COC(=O)c1ccc(C(=O)OC)c(NC(=O)Nc2ccc3c(c2)OCO3)c1,2.24*,0.9,-123.6,4.5,10.3,0.955,+
COc1ccc(CN(C)C(=O)c2ccc3c(=O)n4c(nc3c2)CCC4)c(OC)c1,1,x,-0.3,0.0,x,1,x
O=C(N/N=C/c1cccs1)c1cc(-c2ccc(Cl)s2)[nH]n1,2.02*,x,-101.7,3.6,x,0.964,-13.7
CN1C(=O)/C(=C\c2cc(N=Nc3ccccc3)ccc2O)SC1=S,0.616,0.7,38.3*,26.1,27.0,0.739,2.7
COC(=O)c1ccccc1NC(=O)Nc1ccc2c(c1)OCO2,0.952,0.9,4.8,-0.7,13.2,1.01,x
SMILES,hIAP act,bIAP act,hIAP block,mIAP inh,bIAP inhibitor,mIAP act,hIAP act confirm
COc1ccc(N(C(=O)c2ccn[nH]2)C(C(=O)NC2CCCC2)c2ccc(F)cc2)cc1 (configuration not stated),2.48*,x,-147.7,-51.4,x,1.51,2.6
CC(C)CC(=O)Nc1ccc(C(=O)NNC(=S)NC(=O)C2CCCCC2)cc1,2.62*,0.9,-161.7,-17.6,10.2,1.18,-4.8
CSC1=C(C#N)C(c2ccccc2Cl)C(C(C)=O)=C(C)N1 (configuration not stated),0.65,0.9,35.0*,2.3,8.4,0.977,-65.6
COc1cccc(C(O)c2nc3ccccc3n2C(C)C)c1OC (configuration not stated),1.25,x,-24.8,-4.5,x,1.04,x
CC(C)CNC(=S)NC1CC2CCCC(C1)N2Cc1ccco1 (configuration not stated),1.16,1,-16.3,-26.0,4.6,1.26,x
NC(=O)c1nsc(C(=O)N(c2ccccc2)C(C(=O)NC2CCCCC2)c2ccc(O)cc2)c1N (configuration not stated),1.05,x,-4.9,8.2,x,0.918,x
O=C(O)CC(NC(=O)c1cccc([N+](=O)[O-])c1)c1ccc2c(c1)OCO2 (configuration not stated),1,1,-0.3,-2.8,-1.2,1.03,x
FC(F)(F)c1cccc(NC(=S)NNC(=S)Nc2ccc(Cl)cc2)c1,0.935,x,6.5,11.7,x,0.883,x
COc1ccc(-n2c(C)cc(/C=C3\SC(=S)NC3=O)c2C)cc1,1.1,0.5,-9.6,27.3,45.1,0.727,x
COc1ccccc1OCC(=O)NNC(=O)CCCC(=O)NNC(=O)COc1ccccc1OC,0.765,x,23.5,15.1,x,0.849,x
O=C1C=C(c2ccc(F)c(Cl)c2)C[C@@H](c2ccc(F)cc2)C1,1.06,x,-5.8,2.6,x,0.974,x
NC(=S)NNC(=O)COc1ccccc1O,2.15*,x,-114.6,33.0,x,0.67,-3.2
C#CCOCCOCCOCCNc1nc(N2CCN(C(=O)Cn3cc(CCCN=C(N)N)nn3)CC2)nc(N2CCN(C(=O)[C@H]([C@@H](C)CC)n3cc(CCCCN)nn3)CC2)n1,0.916,x,8.4,-6.4,x,1.06,x
CCCCC(=O)c1ccc(O)cc1,0.96,0.9,4.0,6.0,11.7,0.94,x

# Assay outcomes deposited in PubChem BioAssay by Sanford-Burnham Center for Chemical Genomics.
